Experimental data pooled from the literature.
Target: Cholinesterase (BCHE, Homo sapiens, UniProt P06276)
Observed: enzyme activity
Action: inhibitor

SMILES	test	IC50
COc1cccc(C=NNC(=O)c2cc(-c3cn(C)c4ccccc34)on2)c1OC		> 100 µM
O=[N+]([O-])c1c[nH]c(-c2n[nH]c(=S)n2/N=C/c2ccc(Oc3ccccc3)cc2)c1	Ellman	21.1 µM
C#CCN(C)CCCCCCOc1cccc(CN(C)c2c3c(nc4ccccc24)CCCC3)c1	Ellman	0.32 µM
COc1ccc(S(=O)(=O)Oc2ccc(C=NNC(=O)c3ccc(F)cc3)cc2OC)cc1	Ellman	0.0764 µM
C#CCN(C)CCCCCOc1cccc(CN(C)c2c3c(nc4ccccc24)CCCC3)c1	Ellman	0.33 µM
Cc1ccc(CN2CCN(Cc3nnc(-c4ccccc4)o3)CC2)cc1	Ellman	> 10 µM
C#CCN(C)CCCCCCCCOc1cccc(CN(C)c2c3c(nc4ccccc24)CCCC3)c1	Ellman	0.91 µM
Cn1cc(-c2cc(C(=O)NN=Cc3ccccc3F)no2)c2ccccc21		> 100 µM
O=[N+]([O-])c1c[nH]c(-c2n[nH]c(=S)n2/N=C/c2ccc(F)cc2O)c1	Ellman	7.8 µM
COc1ccc(S(=O)(=O)Oc2cccc(C=NNC(=O)c3ccc(F)cc3)c2)cc1	Ellman	0.111 µM
COc1cccc(C=NNC(=O)c2cc(-c3cn(C)c4ccccc34)on2)c1		> 100 µM
C#CCN(C)CCOc1cccc(CN(C)c2c3c(nc4ccccc24)CCCC3)c1	Ellman	2 µM
Cn1cc(-c2cc(C(=O)NN=Cc3cccc(Br)c3)no2)c2ccccc21		> 100 µM
CN(C)c1ccc(/C=N/n2c(-c3cc([N+](=O)[O-])c[nH]3)n[nH]c2=S)c(O)c1	Ellman	22.2 µM
COc1ccc(S(=O)(=O)Oc2ccc3ccccc3c2C=NNC(=O)c2ccc(F)cc2)cc1	Ellman	0.134 µM
O=[N+]([O-])c1c[nH]c(-c2n[nH]c(=S)n2/N=C/c2ccc(Cl)cc2[N+](=O)[O-])c1	Ellman	16.4 µM
C#CCN(C)CCCOc1cccc(CN(C)c2c3c(nc4ccccc24)CCCC3)c1	Ellman	0.41 µM
O=[N+]([O-])c1c[nH]c(-c2n[nH]c(=S)n2/N=C/c2cc(O)cc(F)c2)c1	Ellman	9.6 µM
C#CCN(C)CCCCOCc1ccc(CN(C)c2c3c(nc4ccc(C)cc24)CCCC3)cc1	Ellman	1.78 µM
O=[N+]([O-])c1c[nH]c(-c2n[nH]c(=S)n2/N=C/c2ccc(Br)c(Br)c2)c1	Ellman	28.4 µM
C#CCN(C)CCCCCCOCc1ccc(CN(C)c2c3c(nc4ccc(C)cc24)CCCC3)cc1	Ellman	1.27 µM
COc1cccc(C=NNC(=O)c2cc(-c3cn(C)c4ccccc34)on2)c1O		> 100 µM
O=[N+]([O-])c1c[nH]c(-c2n[nH]c(=S)n2/N=C/c2cc(Cl)cc(Cl)c2)c1	Ellman	14.3 µM
